Published values of several laboratories.
Lines come from different studies, so protocols differ.
Target: Misshapen-like kinase 1 (MINK1, Homo sapiens, UniProt Q8N4C8)

`COc1cc2c(Nc3ccc(Br)cc3F)ncnc2cc1OCC1CCN(C)CC1` gave a remaining signal of 81.5% (cell-free assay; 0.5 µM).
`COc1cc2ncnc(Nc3ccc(Oc4ccccc4)cc3C)c2cc1OC` has an inhibition of 7% (enzyme activity, inhibitor; 1 µM).
With `Nc1ncnc2occ(-c3ccc(NC(=O)Nc4cc(C(F)(F)F)ccc4F)cc3)c12` the remaining signal was 1.5% (cell-free assay, inhibitor; 20 µM).
`Cc1noc([C@H]2C[C@@H](c3ccc(C(F)(F)F)cc3)CN(C(=O)N3CCS(=O)(=O)C3)C2)n1` gave a remaining binding of 100% (cell-free assay, competition with immobilised ligand; 1 µM).
The inhibition of `C=CC(=O)Nc1cc(Nc2nccc(Nc3cc(Cl)c(F)cc3C(C)(C)O)n2)c(OC)cc1N1CC[C@@H](N(C)C)C1` is reported as -3% (enzyme activity, inhibitor; 1 µM).
The remaining activity of `Cc1ccc(C(=O)Nc2ccc(CN3CCN(C)CC3)c(C(F)(F)F)c2)cc1C#Cc1cnc2cccnn12` is reported as 45% (enzyme activity, inhibitor; 23.5 nM).
`CC/C(=N\NC(=O)NCc1cccc(O)c1)c1ccc(O)c(C)c1O` gave an inhibition of -1% (enzyme activity, inhibitor; 0.1 µM).
The activity vs control of `Cc1cc(NC(=O)c2cccc3cc(-c4cccc5[nH]nc(N)c45)ccc23)ccc1F` is reported as 110% (enzyme activity, inhibitor; 0.1 µM).
The inhibition of `COc1cc(-c2cc(-c3ccc(N4CCNCC4)cc3)cnc2N)cc(OC)c1OC` is reported as 74% (enzyme activity, inhibitor; 0.1 µM).
The remaining activity of `CCN(CC)c1ccc(C2=NNC(=O)CC2C)cc1[N+](=O)[O-]` (stereo not shown) is reported as 102% (enzyme activity, inhibitor; 10 µM).
`CCS(=O)(=O)c1cc2cc(C[C@@](O)(CC(C)(C)c3ccc(F)cc3C(N)=O)C(F)(F)F)[nH]c2cn1` gave a remaining binding of 79% (cell-free assay, competition with immobilised ligand; 1 µM).
`COc1cc(/C=C/C(=O)CC(=O)/C=C/c2ccc(O)c(OC)c2)ccc1O` gave an activity vs control of 78% (enzyme activity, inhibitor; 1 µM).
The inhibition of `CNC(=O)c1cc(Oc2ccc(NC(=O)Nc3ccc(Cl)c(C(F)(F)F)c3)cc2)ccn1` is reported as 75% (enzyme activity, inhibitor; 10 µM).
The remaining binding of `O=C(N1CCS(=O)(=O)CC1)N1C[C@H](c2ccc(OC(F)(F)F)cc2)C[C@H](c2nc(C3CC3)no2)C1` is reported as 99% (cell-free assay, competition with immobilised ligand; 1 µM).
`O=C(Nc1cnn(-c2csc(C(=O)NC3COC3)c2)c1)Nc1ccccc1Cl` has a remaining activity of 79.4% (enzyme activity, inhibitor; 5 µM).
`Cn1c(=O)n(-c2ccc(C(C)(C)C#N)cc2)c2c3cc(-c4cnc5ccccc5c4)ccc3ncc21` has a remaining activity of 75% (enzyme activity, inhibitor; 10 µM).
With `COc1cc(Cl)c(C(=O)N[C@@H](CN[C@H]2CC[C@@H](N)CC2)Cc2ccc(C#N)cc2)cc1-c1ccc(CN[C@H](C)c2ccc(C)cc2)o1` the remaining activity was 94% (enzyme activity, inhibitor; 1 µM).
`COc1cc(Nc2cnc(C#N)c(O[C@H](C)CN(C)C)n2)ncc1-c1cnn(C)c1` has a remaining activity of 90% (enzyme activity, inhibitor, radiometric; 1 µM).
`CO[C@@H](C)c1c(Nc2ccc([C@H](N(C)C(=O)C3CCS(=O)(=O)CC3)C(F)(F)F)cc2)cnc2cc(Cl)nn12` has a remaining binding of 100% (cell-free assay, competition with immobilised ligand; 1 µM).
`CN(C)C1CCN(CC#Cc2nn(C3CCCC3)c3nc(NCc4ccccc4)ncc23)C1` (stereo not shown) gave an inhibition of 17% (enzyme activity, inhibitor, FRET; 1 µM).
The activity vs control of `FC(F)(F)Oc1cccc(-c2cnc3ccc(-c4ccncc4)nn23)c1` is reported as 63% (enzyme activity, inhibitor, radiometric; 5 µM).
For `O=S(=O)(NC1CCC(c2cc(F)ccc2F)(S(=O)(=O)c2ccc(Cl)cc2)CC1)C(F)(F)F` (stereo not shown), the remaining binding was 100% (cell-free assay, competition with immobilised ligand; 1 µM).
For `CC(C)(C)c1nc2c(s1)c1nc(N)ncc1c1ccc(NS(=O)(=O)c3c(F)cccc3F)c(F)c12`, the remaining activity was 90% (enzyme activity, inhibitor, radiometric; 1 µM).
For `N#CCCc1ccc2c(c1)-c1[nH]c3ccc([N+](=O)[O-])cc3c1CC(=O)N2`, the remaining signal was 29.9% (cell-free assay; 0.5 µM).
`N#CC1(c2ccccn2)CCN(Cc2cc(C(=O)N3CCCC3)c(=O)n3ccccc23)CC1` has a remaining binding of 89% (cell-free assay, competition with immobilised ligand; 1 µM).
For `Cc1ccc(Nc2nccc(N(C)c3ccc4c(C)n(C)nc4c3)n2)cc1S(N)(=O)=O`, the inhibition was 80% (enzyme activity, inhibitor; 10 µM).
`C[C@H](c1ccnc(Nc2nc3ccc(-c4cc(N(C)C)ncn4)cc3[nH]2)c1)N1CCN(C(=O)CC(F)(F)F)CC1` has a remaining binding of 94% (cell-free assay, competition with immobilised ligand; 0.1 µM).
With `O=C1Nc2ccc(Cl)cc2C1=Cc1cc(Cl)c(O)c(Cl)c1` the remaining signal was 22.4% (cell-free assay; 0.5 µM).
`COc1ccc2c(c1)O[C@@H](c1ccc(OC)c(OC)c1)C[C@H]2NC(=O)C1(c2ccc3c(c2)OC(F)(F)O3)CC1` has a remaining binding of 77% (cell-free assay, competition with immobilised ligand; 1 µM).
`CCN(CC)CCNC(=O)c1c(C)[nH]c(/C=C2\C(=O)Nc3ccc(F)cc32)c1C` has an inhibition of 48% (enzyme activity, inhibitor; 0.3 µM).
`Cc1ccc(C(=O)NCc2ccsc2)cc1C#Cc1cn(C(C)C)c2ncnc(N)c12` has an activity vs control of 84% (enzyme activity, inhibitor; 1 µM).
